Assay [1] deals with Delta-type opioid receptor (Rattus norvegicus, UniProt P33533). Put plainly: Displacement of [3H]deltorphin 2 from delta opioid receptor in rat brain membranes. Type of assay: cell membranes. In outline: (§1)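 Equilibrium competition binding on P2 membrane preparation of rat brain; mu sites labelled with [3H]DAMGO, delta sites with [3H]deltorphin II. Five to eight graded peptide doses, duplicate wells; Ki via Cheng-Prusoff. Mean ± SEM from three to six independent assays using different synaptosomal preparations.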
Sequence of Delta-type opioid receptor (Rattus norvegicus, UniProt P33533) (P33533 whole entry): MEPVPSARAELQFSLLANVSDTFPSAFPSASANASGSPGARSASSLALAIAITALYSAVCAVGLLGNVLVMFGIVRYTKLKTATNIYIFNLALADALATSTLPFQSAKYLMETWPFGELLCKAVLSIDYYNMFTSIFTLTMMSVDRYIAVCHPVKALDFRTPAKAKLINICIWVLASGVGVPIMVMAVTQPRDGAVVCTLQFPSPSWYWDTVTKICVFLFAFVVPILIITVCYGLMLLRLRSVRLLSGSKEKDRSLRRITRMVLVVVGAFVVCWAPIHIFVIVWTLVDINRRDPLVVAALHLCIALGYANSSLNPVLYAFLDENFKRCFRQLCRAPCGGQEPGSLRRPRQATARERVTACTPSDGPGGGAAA
(In a radioligand displacement assay an active substance lowers the binding of a labelled ligand.)

Assay [2] has as its target Mu-type opioid receptor (Homo sapiens) (UniProt P35372). Put plainly: Antagonist activity at mu opioid receptor in human SK-N-SH cells assessed as inhibition of loperamide-stimulated [35S]-GTPgammaS binding after 60 mins by liquid scintillation counting. It is filed as functional, cell-based. In a few lines: (§2)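 [35S]GTPγS binding in cell membranes: delta antagonism measured against deltorphin C-stimulated binding in NG108-15 membranes, mu antagonism against loperamide-stimulated binding in SK-N-SH membranes; antagonism expressed as pA2 from rightward shift of agonist dose-response curves.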

In assay [3] the target is Delta-type opioid receptor (Rattus norvegicus) (UniProt P33533). Put plainly: Antagonist activity at delta opioid receptor in rat NG108-15 cells assessed as inhibition of deltorphin C-stimulated [35S]-GTPgammaS binding after 60 mins by scintillation counting. It is filed as functional, cell-based. In a few lines:
as §2
In general terms: Binding of GTPγS marks nucleotide exchange on a G protein.

The species named for assay [4] is Rattus norvegicus. Put plainly: Selectivity ratio of Ki for rat mu opioid receptor to Ki for rat delta opioid receptor.
Assay [5] concerns the target Mu-type opioid receptor (Rattus norvegicus, UniProt P33535). Put plainly: Displacement of [3H]DAMGO from mu opioid receptor in rat brain membranes. Type of assay: cell membranes. In outline:
as §1

The target of assay [6] is Mu-type opioid receptor (Cavia porcellus, UniProt P97266). The experiment in a line: Antagonist activity at mu opioid receptor in guinea pig ileum. Type of assay: functional, tissue-based.
Sequence of Mu-type opioid receptor (Cavia porcellus, UniProt P97266) (P97266 whole entry): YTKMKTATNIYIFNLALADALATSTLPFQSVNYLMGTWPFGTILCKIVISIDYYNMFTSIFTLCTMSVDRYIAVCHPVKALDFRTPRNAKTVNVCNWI
Assay [7] concerns the target Delta-type opioid receptor (Mus musculus, UniProt P32300). The experiment in a line: Antagonist activity at delta opioid receptor in mouse vas deferens. Type of assay: functional, tissue-based.
The species named for assay [8] is Rattus norvegicus. The experiment in a line: Selectivity ratio of Ki for rat delta opioid receptor to Ki for rat mu opioid receptor.

The source made the active and inactive calls. The calls are words filed in the database; no cut-off is given here. Numbered stars: 1 amine (or outer) side, 2 acyl side, 3 side chain; on linkers, the order of the positions; unused ones are H or OH. Bridge positions count the residues as written; N and C are the ends. Square brackets hold non-standard residues; d marks the D form. Peptide text beside a SMILES is read from it. I, II: the chains in the order shown. Dmt = Cc1cc(O)cc(C)c1C[C@H](N)C(=O)O; Ethylenediamine = C(CN[*:2])N[*:1]; Tic = O=C(O)[C@@H]1Cc2ccccc2CN1

Sequence of Delta-type opioid receptor (Mus musculus, UniProt P32300) (P32300 whole entry): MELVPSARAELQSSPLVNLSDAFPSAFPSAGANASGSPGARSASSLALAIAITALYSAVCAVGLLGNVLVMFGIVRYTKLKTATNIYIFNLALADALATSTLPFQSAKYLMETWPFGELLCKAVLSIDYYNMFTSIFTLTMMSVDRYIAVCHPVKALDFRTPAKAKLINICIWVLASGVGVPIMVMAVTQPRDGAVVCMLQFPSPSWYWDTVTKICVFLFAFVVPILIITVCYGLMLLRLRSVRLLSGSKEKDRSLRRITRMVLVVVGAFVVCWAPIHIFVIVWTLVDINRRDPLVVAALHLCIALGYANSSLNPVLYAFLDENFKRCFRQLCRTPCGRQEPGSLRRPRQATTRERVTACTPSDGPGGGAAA
Sequence of Mu-type opioid receptor (Homo sapiens) (P35372 whole entry): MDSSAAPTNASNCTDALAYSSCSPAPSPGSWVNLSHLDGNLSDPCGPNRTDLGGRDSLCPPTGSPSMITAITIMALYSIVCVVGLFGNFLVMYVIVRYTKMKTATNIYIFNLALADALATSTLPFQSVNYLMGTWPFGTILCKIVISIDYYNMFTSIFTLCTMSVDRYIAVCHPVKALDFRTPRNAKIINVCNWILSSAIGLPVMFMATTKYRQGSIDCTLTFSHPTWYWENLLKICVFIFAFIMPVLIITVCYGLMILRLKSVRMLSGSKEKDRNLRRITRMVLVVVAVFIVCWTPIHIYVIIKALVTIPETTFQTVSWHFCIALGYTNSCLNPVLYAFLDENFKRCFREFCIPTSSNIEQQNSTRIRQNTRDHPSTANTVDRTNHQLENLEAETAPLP
Sequence of Mu-type opioid receptor (Rattus norvegicus, UniProt P33535) (P33535 whole entry): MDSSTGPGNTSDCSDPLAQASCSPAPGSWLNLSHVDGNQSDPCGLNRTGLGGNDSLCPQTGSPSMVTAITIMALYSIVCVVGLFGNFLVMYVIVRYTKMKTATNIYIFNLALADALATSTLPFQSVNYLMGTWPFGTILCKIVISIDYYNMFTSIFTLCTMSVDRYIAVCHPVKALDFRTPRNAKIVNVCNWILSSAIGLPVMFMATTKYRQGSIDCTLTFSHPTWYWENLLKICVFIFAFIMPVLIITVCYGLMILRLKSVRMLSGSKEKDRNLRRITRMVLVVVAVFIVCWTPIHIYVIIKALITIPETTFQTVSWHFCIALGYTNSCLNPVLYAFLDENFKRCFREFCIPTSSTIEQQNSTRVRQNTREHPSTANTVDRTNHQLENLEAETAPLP
Sequence of Delta-type opioid receptor (Rattus norvegicus) (P33533 whole entry): as the sequence (P33533 whole entry) above

Turning to `Cc1cc(O)cc(C)c1C[C@@H](C(=O)N[C@H]1Cc2c([nH]c3ccccc23)CN(CC(=O)NCCNC(=O)CN2Cc3[nH]c4ccccc4c3C[C@H](NC(=O)[C@H](Cc3c(C)cc(O)cc3C)N(C)C)C2=O)C1=O)N(C)C`, the inhibition constant Ki in assay [1] worked out at 101 nM; at Mu-type opioid receptor [5] it was 344 nM. Besides, the pA2 result in assay [2] and in assay [3] was “inactive” in each case. Moreover, the Ratio Ki in the assay listed under Rattus norvegicus [4] is 3.4.
`Cc1cc(O)cc(C)c1C[C@H](N)C(=O)N1Cc2ccccc2C[C@H]1C(=O)NCC/C=C/CCNC(=O)[C@@H]1Cc2ccccc2CN1C(=O)[C@@H](N)Cc1c(C)cc(O)cc1C` displayed an inhibition constant Ki at Mu-type opioid receptor [5] of 1.5 nM.
Turning to `Cc1cc(O)cc(C)c1C[C@H](N)C(=O)N1Cc2ccccc2C[C@H]1C(=O)NCCNC(=O)[C@@H]1Cc2ccccc2CN1C(=O)[C@@H](N)Cc1c(C)cc(O)cc1C` (I: H-[Dmt]-[Tic] / II: H-[Dmt]-[Tic]; linker I:C-II:C via Ethylenediamine), the figures for the Ki (in assay [1]; at Mu-type opioid receptor [5]) were 0.96 nM and 10.2 nM, respectively. Further, the IC50 (at Mu-type opioid receptor [6]; in assay [7]) was greater than 10000 nM each time.
With `Cc1cc(O)cc(C)c1C[C@H](N)C(=O)N1Cc2ccccc2C[C@H]1C(=O)NCCN(CCNC(=O)[C@@H]1Cc2ccccc2CN1C(=O)[C@@H](N)Cc1c(C)cc(O)cc1C)CCNC(=O)[C@@H]1Cc2ccccc2CN1C(=O)[C@@H](N)Cc1c(C)cc(O)cc1C`, the Ki in assay [1] is 3.75 nM; on Mu-type opioid receptor [5] it was 7.78 nM. The IC50 (against Mu-type opioid receptor [6]; in assay [7]) was greater than 10000 nM in each case.
For the compound `Cc1cc(O)cc(C)c1C[C@H](N)C(=O)N[C@H]1Cc2ccccc2CN(CC(=O)NCCNC(=O)CN2Cc3ccccc3C[C@H](NC(=O)[C@@H](N)Cc3c(C)cc(O)cc3C)C2=O)C1=O`, the inhibitory constant (Ki) is 154 nM in assay [1] and 16.1 nM on Mu-type opioid receptor [5]. At Mu-type opioid receptor [6], this compound registered an IC50 greater than 10000 nM.
For the compound `Cc1cc(O)cc(C)c1C[C@H](N)C(=O)N[C@H]1Cc2ccccc2CN(CC(=O)NCCN(CCNC(=O)CN2Cc3ccccc3C[C@H](NC(=O)[C@@H](N)Cc3c(C)cc(O)cc3C)C2=O)CCNC(=O)CN2Cc3ccccc3C[C@H](NC(=O)[C@@H](N)Cc3c(C)cc(O)cc3C)C2=O)C1=O`, the Ki in assay [1] is 196 nM; on Mu-type opioid receptor [5] it was 8.06 nM. Further, the IC50 (on Mu-type opioid receptor [6]; in assay [7]) was greater than 10000 nM each time.
On to `Cc1cc(O)cc(C)c1C[C@H](N)C(=O)N[C@@H]1Cc2c([nH]c3ccccc23)CN(CC(=O)NCCNC(=O)CN2Cc3[nH]c4ccccc4c3C[C@@H](NC(=O)[C@@H](N)Cc3c(C)cc(O)cc3C)C2=O)C1=O`, for which, in the assay listed under Rattus norvegicus [8], the Ratio Ki came to 1.5. Besides, the Ki in assay [1] was determined as 211 nM; on Mu-type opioid receptor [5] it was 139 nM. Further, the pA2 entry in assay [2] and in assay [3] was “inactive” each time.
For `Cc1cc(O)cc(C)c1C[C@H](N)C(=O)N[C@@H]1Cc2c([nH]c3ccccc23)CN(CC(=O)NCc2ccc(CNC(=O)CN3Cc4[nH]c5ccccc5c4C[C@@H](NC(=O)[C@@H](N)Cc4c(C)cc(O)cc4C)C3=O)cc2)C1=O`, the Ratio Ki in the assay filed under Rattus norvegicus [8] stood at 2. The Ki is 361 nM in assay [1] and 177 nM at Mu-type opioid receptor [5]. The pA2 result in assay [2] and in assay [3] was “inactive” throughout.
On to `Cc1cc(O)cc(C)c1C[C@H](N)C(=O)N1Cc2ccccc2C[C@H]1C(=O)O` (H-[Dmt]-[Tic]-OH), for which, on Mu-type opioid receptor [5], the Ki worked out at 3.32 nM.

A word on the Ki: it is the equilibrium dissociation constant of an inhibitor or competing ligand from its target. Read a low Ki as tighter binding. The term IC50 denotes the midpoint of a concentration-inhibition curve.

For the origin of these results see ChEMBL document CHEMBL1154939, “Novel multiple opioid ligands based on 4-aminobenzazepinone (Aba), azepinoindole (Aia) and tetrahydroisoquinoline (Tic) scaffolds” (Bioorg Med Chem Lett, 2010).
